Measurements from ChEMBL document CHEMBL1132963, “Structure-based design of potent, amidine-derived inhibitors of factor Xa: evaluation of selectivity, anticoagulant activity, and antithrombotic activity” (2000).

Key:
[1] = molecular target: Coagulation factor X (Homo sapiens) (UniProt P00742); experiment: Apparent association constant against human Coagulation factor X.
How it was run: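 Human fXa at 3.2 nM final in Tris/NaCl buffer pH 7.4 with HSA; inhibitor added from MeOH in triplicate at four to eight concentrations, then chromogenic substrate (0.3 mM stock) to start hydrolysis, read at 405 nm. Free and bound enzyme taken from on-plate standard curves; apparent Kass = [Eb]/[Ef][Io − Ib] from concentrations giving 20–80% inhibition. At least 3 separate experiments averaged.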

[2] = molecular target: Prothrombin (Homo sapiens) (UniProt P00734); experiment: Tested for inhibition of thrombin.
How it was run: (§1)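 Apparent association constant from inhibition of chromogenic substrate hydrolysis read at 405 nm, using a single substrate concentration suited to each protease. Inhibitor dilutions done in triplicate at four to eight concentrations; Kass computed from free and bound enzyme at 20–80% inhibition. Mean of at least 3 separate experiments.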

Homo sapiens = species on record: Homo sapiens; experiment: Compound required to double the time to clot formation in reconstituted human plasma, using the prothromboplastin time (PT); format: functional
How it was run: (§2)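 Reconstituted human plasma; clotting by activated partial thromboplastin time or prothrombin time. Value is the inhibitor concentration that doubles clotting time.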

[3] = Selectivity as the ratio of Kass value towards fXa to that of UK.
How it was run: (§3)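 Ratio of fXa Kass to Kass for the second protease. Each Kass is an apparent association constant from chromogenic substrate hydrolysis kinetics at 405 nm, run at one substrate concentration per protease, in triplicate at four to eight inhibitor concentrations. Each value is the mean of at least 3 separate experiments.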

[4] = test system: Plasminogen and coagulation factor X (Homo sapiens); experiment: Selectivity as the ratio of Kass value towards fXa to that of plasmin.
[5] = Selectivity as the ratio of Kass value towards fXa to that of tissue plasminogen activator.; how it was run: as §3
[6] = molecular target: Plasminogen (Homo sapiens) (UniProt P00747); experiment: Tested for inhibition of plasmin
Plasminogen (Homo sapiens), sequence (P00747 whole entry, looked up): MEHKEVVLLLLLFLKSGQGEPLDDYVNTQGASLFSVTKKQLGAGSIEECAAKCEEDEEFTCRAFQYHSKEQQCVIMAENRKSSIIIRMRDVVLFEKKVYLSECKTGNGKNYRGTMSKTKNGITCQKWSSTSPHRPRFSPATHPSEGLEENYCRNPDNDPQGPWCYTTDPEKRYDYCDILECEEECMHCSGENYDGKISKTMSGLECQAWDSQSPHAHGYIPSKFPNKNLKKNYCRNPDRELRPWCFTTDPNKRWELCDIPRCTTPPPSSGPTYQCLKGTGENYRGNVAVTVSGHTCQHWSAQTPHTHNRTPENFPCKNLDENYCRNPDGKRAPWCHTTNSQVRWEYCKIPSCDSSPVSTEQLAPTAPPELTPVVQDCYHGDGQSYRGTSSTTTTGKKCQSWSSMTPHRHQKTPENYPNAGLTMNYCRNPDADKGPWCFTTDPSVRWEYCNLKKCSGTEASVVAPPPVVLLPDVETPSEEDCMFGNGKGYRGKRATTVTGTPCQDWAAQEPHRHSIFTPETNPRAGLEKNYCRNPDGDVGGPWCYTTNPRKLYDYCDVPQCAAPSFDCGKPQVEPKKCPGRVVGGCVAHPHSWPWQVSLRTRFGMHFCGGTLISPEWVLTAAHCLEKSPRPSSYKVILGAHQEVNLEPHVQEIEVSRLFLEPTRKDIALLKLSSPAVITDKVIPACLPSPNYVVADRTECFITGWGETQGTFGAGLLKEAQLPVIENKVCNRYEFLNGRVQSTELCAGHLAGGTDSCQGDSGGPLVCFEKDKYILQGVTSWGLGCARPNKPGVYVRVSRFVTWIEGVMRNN

[7] = molecular target: Coagulation factor X (Homo sapiens) (UniProt P00742); experiment: Selectivity as the ratio of Kass value towards fXa to that of aPC.; how it was run: as §3
[8] = molecular target: Tissue-type plasminogen activator (Homo sapiens) (UniProt P00750); experiment: Tested for inhibition of Tissue type plasminogen activator; how it was run: as §1
Tissue-type plasminogen activator (Homo sapiens), sequence (P00750 36-562 limits assumed): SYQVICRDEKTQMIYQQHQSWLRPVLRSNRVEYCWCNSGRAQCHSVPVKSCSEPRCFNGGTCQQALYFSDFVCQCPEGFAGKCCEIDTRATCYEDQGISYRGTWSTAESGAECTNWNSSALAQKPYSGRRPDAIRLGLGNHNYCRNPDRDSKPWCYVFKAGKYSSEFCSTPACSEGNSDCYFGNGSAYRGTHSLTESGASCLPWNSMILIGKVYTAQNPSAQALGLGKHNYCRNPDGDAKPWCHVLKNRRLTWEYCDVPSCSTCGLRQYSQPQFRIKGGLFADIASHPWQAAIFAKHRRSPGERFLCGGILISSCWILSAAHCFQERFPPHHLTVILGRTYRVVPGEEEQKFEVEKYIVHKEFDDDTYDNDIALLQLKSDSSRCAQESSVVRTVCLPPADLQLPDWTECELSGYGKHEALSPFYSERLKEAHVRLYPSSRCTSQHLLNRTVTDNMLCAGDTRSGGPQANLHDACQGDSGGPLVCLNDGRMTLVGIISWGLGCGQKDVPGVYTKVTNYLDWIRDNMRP

[9] = molecular target: Thrombin and coagulation factor X (Homo sapiens) (UniProt P00734+P00742); experiment: Selectivity as the ratio of Kass value towards fXa to that of thrombin.; format: protein assay; how it was run: as §3
Thrombin and coagulation factor X (Homo sapiens), sequence (P00742 whole entry, looked up, other chains not shown): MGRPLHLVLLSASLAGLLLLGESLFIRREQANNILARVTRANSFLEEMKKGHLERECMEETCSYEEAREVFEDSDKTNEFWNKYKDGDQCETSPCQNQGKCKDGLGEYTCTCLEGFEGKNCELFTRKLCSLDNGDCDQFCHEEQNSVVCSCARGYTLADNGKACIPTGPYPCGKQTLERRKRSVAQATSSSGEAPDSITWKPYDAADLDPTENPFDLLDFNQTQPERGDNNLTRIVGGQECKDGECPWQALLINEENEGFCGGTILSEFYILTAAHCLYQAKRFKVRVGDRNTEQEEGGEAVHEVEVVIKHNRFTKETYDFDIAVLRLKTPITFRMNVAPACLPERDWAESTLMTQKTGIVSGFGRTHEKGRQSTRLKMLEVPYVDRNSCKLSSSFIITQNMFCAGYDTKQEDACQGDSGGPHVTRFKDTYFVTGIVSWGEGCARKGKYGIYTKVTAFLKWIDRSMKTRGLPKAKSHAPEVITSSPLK

[10] = Selectivity as the ratio of Kass value towards fXa to that of trypsin.; how it was run: as §3
[11] = Compound required to double the time to clot formation in reconstituted human plasma, using activated partial thromboplastin time (APTT); format: functional; how it was run: as §2
[12] = molecular target: Vitamin K-dependent protein C (Homo sapiens) (UniProt P04070); experiment: Tested for inhibition of activated protein C; how it was run: as §1
Vitamin K-dependent protein C (Homo sapiens), sequence (P04070 43-197 limits assumed): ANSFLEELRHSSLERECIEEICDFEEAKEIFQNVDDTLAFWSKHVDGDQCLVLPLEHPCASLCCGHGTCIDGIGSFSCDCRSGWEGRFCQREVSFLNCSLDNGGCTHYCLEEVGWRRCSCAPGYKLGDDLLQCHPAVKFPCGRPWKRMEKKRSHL
Vitamin K-dependent protein C (Homo sapiens), sequence (P04070 212-461 limits assumed): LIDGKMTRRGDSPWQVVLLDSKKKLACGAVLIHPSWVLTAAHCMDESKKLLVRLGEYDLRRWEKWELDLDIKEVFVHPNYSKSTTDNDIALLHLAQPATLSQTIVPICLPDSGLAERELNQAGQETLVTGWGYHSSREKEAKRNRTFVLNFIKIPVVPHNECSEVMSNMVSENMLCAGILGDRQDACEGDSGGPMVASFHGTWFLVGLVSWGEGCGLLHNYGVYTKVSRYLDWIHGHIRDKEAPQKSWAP

Trypsin II (Bos taurus) = molecular target: T1, Trypsin II (Bos taurus) (UniProt Q29463); experiment: Tested for inhibition of trypsin; how it was run: as §1
T1 sequence (whole entry): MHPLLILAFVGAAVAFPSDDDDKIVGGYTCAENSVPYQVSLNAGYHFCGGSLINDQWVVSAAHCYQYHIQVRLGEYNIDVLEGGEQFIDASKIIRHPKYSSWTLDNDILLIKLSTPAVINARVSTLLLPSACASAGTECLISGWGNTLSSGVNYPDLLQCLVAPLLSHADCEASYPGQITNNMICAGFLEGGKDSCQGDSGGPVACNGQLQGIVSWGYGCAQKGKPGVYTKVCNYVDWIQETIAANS

[13] = molecular target: Urokinase-type plasminogen activator (Homo sapiens) (UniProt P00749); experiment: Tested for inhibition of Urokinase-type plasminogen activator; how it was run: as §1

Coagulation factor X (Homo sapiens), sequence (P00742 41-179 limits assumed): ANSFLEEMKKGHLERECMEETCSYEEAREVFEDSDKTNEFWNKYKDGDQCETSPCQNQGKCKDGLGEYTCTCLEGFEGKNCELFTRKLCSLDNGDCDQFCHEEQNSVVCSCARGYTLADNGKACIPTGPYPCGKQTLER
Coagulation factor X (Homo sapiens), sequence (P00742 235-488 limits assumed): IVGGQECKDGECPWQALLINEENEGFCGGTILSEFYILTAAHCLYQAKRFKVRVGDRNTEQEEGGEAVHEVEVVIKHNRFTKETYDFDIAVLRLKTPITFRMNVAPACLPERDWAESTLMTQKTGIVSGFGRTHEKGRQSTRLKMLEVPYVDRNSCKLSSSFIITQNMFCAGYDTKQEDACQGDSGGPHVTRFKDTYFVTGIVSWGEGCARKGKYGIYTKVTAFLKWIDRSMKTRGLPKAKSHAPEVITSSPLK

CC(C)(C)c1ccc(C(=O)Nc2ccccc2NC(=O)C2CCCN(C(=N)N)C2)cc1 (stereo not drawn)
K ass [1]: 1.2e+07 l M-1

CC(C)(C)c1ccc(C(=O)Nc2ccsc2C(=O)Nc2cccc(C(=N)N)c2)cc1
K ass [1]: 1.2e+07 l M-1

CC(C)(C)c1ccc(C(=O)Nc2ccc(C(=O)O)cc2NC(=O)c2cccc(C(=N)N)c2)cc1
K ass [1]: 5.4e+07 l M-1

CC(C)(C)c1ccc(C(=O)Nc2ccccc2NC(=O)c2cccc(C(=N)N)c2)cc1
K ass [2]: 3e+06 l M-1
Activity (Homo sapiens): 0.96 µM
Ratio [3]: > 250000
Ratio [4]: 42000
Ratio [5]: 23000
K ass [6]: 6000 l M-1
Ratio [7]: 13000
K ass [8]: 11000 l M-1
K ass [1]: 2.5e+08 l M-1
Ratio [9]: 83
Ratio [10]: 740
Activity [11]: 0.67 µM
K ass [12]: 2000 l M-1
K ass (Trypsin II (Bos taurus)): 340000 l M-1

CC(C)(C)c1ccc(C(=O)Nc2ccccc2C(=O)Nc2cccc(C(=N)N)c2)cc1
K ass [1]: 3.5e+06 l M-1

CCOC(=O)COc1ccc(NC(=O)c2cccc(C(=N)N)c2)c(NC(=O)c2ccc(C(C)C)cc2)c1
K ass [1]: 1.6e+08 l M-1

COc1ccc(C(=O)Nc2ccc(C(=N)N)cc2NC(=O)c2ccc(OC)cc2)cc1
K ass [1]: 270000 l M-1

CC(C)c1ccc(C(=O)Nc2ccccc2NC(=O)c2cccc(C(=N)N)c2)cc1
K ass [1]: 1.8e+08 l M-1

CC(C)c1ccc(C(=O)Nc2cc(O)ccc2NC(=O)c2cccc(C(=N)N)c2)cc1
K ass [1]: 2.3e+08 l M-1

COc1ccc(C(=O)Nc2ccccc2NC(=O)c2cccc(C(=N)N)c2)cc1
K ass [2]: 270000 l M-1
Activity (Homo sapiens): 1.5 µM
Ratio [3]: 15000
Ratio [4]: 750
Ratio [5]: 750
K ass [6]: 20000 l M-1
K ass [13]: 1000 l M-1
Ratio [7]: 1000
K ass [8]: 20000 l M-1
K ass [1]: 1.4e+07 l M-1
Ratio [9]: 56
Ratio [10]: 25
Activity [11]: 2 µM
K ass [12]: 15000 l M-1
K ass (Trypsin II (Bos taurus)): 600000 l M-1

CC(C)c1ccc(C(=O)Nc2cc(OCC(=O)O)ccc2NC(=O)c2cccc(C(=N)N)c2)cc1
K ass [2]: 800000 l M-1
Ratio [3]: 340000
Ratio [4]: 8700
Ratio [5]: 49000
K ass [6]: 39000 l M-1
K ass [13]: 1000 l M-1
Ratio [7]: 24000
K ass [8]: 7000 l M-1
K ass [1]: 3.4e+08 l M-1
Ratio [9]: 430
Ratio [10]: 140
K ass [12]: 14000 l M-1
K ass (Trypsin II (Bos taurus)): 2.5e+06 l M-1

COc1ccc(C(=O)Nc2ccccc2NC(=O)c2ccc(C(=N)N)cc2)cc1
K ass [1]: 5.7e+06 l M-1

COc1ccc(C(=O)Nc2ccccc2NC(=O)C2CCCN(C(=N)N)C2)cc1 (stereo not drawn)
K ass [1]: 1e+06 l M-1

CC(C)(C)c1ccc(C(=O)Nc2cc(C(=O)O)ccc2NC(=O)c2cccc(C(=N)N)c2)cc1
K ass [2]: 650000 l M-1
Activity (Homo sapiens): 0.83 µM
Ratio [3]: 470000
Ratio [4]: 6400
Ratio [5]: 120000
K ass [6]: 73000 l M-1
K ass [13]: 1000 l M-1
Ratio [7]: 36000
K ass [8]: 4000 l M-1
Ratio [9]: 720
Ratio [10]: 390
Activity [11]: 0.72 µM
K ass [12]: 13000 l M-1
K ass (Trypsin II (Bos taurus)): 1.2e+07 l M-1

COc1ccc(NC(=O)c2ccccc2NC(=O)c2cccc(C(=N)N)c2)cc1
K ass [1]: 1.7e+06 l M-1

CCOc1ccc(C(=O)Nc2ccccc2NC(=O)c2cccc(C(=N)N)c2)cc1
K ass [1]: 2.9e+07 l M-1
